≈ marks a conversion by molar mass, not a printed value. Numbered stars: 1 amine (or outer) side, 2 acyl side, 3 side chain; on linkers, the order of the positions; unused ones are H or OH. Bridge positions count the residues as written; N and C are the ends. Square brackets hold non-standard residues; d marks the D form. Peptide text beside a SMILES is read from it. * marks the point of attachment. Benzoyl(4-Ph) = O=C(c1ccc(-c2ccccc2)cc1)*; X1 = c1ccc(-c2ccc(N*)cc2)cc1; NH(2-ClPh) = Clc1ccccc1N*; Octanoyl = CCCCCCCC(=O)*; Dab = NCC[C@H](N)C(=O)O; CO = O=C([*:1])[*:2]

Series [1] has as its system Escherichia coli. Kind of series: Antibacterial activity against Escherichia coli ATCC 25922 after 18 hrs by 2 fold serial dilution method. Type of series: functional. Conditions: ATCC 25922, 18 h. In a few lines:
(§1)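 Overnight cultures in nutrient or Mueller Hinton broth at 37 °C with shaking, diluted 50-fold into fresh MHB and grown 1.5–3 h to mid-log. Inoculum 5×10^5 CFU/mL in 2-fold serial dilutions, final range 32 to 0.015 μg/mL. MIC read visually after 18 h at 37 °C as the lowest concentration with no visible growth.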

Series [2] relates to Klebsiella pneumoniae. The series is described as follows: Antibacterial activity against multidrug resistant Klebsiella pneumoniae ATCC 700603 after 18 hrs by 2 fold serial dilution method. Conditions: Klebsiella pneumoniae, 700603, 18 h. It counts as functional. In short, it runs like this: (§2)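 Overnight cultures at 37 °C in nutrient or Mueller Hinton broth with shaking were diluted 50-fold in MHB and grown 1.5–3 h to mid-log phase. The inoculum was 5×10^5 CFU/mL in MHB. Compounds were 2-fold serially diluted, final 32 to 0.015 μg/mL. After 18 h at 37 °C, the MIC was read visually as the lowest concentration with no visible growth.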

Series [3] can be described thus: Cytotoxicity against HEK293 cells after 24 hrs by resazurin assay. It counts as cell-based. Conditions: human, HEK293 cells.
The subject of the next series is Staphylococcus aureus. Kind of series: microbe, parasite or virus in culture. Conditions: ATCC 25923, 18 h.
In series [4] the test system is Klebsiella pneumoniae. Kind of series: Antibacterial activity against Klebsiella pneumoniae ATCC 13883 after 18 hrs by 2 fold serial dilution method. It counts as functional. Conditions: ATCC 13883, 18 h. In a few lines:
as §1

The subject of series [5] is Pseudomonas aeruginosa. Kind of series: Antibacterial activity against Pseudomonas aeruginosa ATCC 27853 after 18 hrs by 2 fold serial dilution method. Type of series: functional. Conditions: ATCC 27853, 18 h. In a few lines:
as §1

Series [6] relates to Pseudomonas aeruginosa. The series is described as follows: Antibacterial activity against clinical isolate polymyxin resistant Pseudomonas aeruginosa PA9704 after 18 hrs by 2 fold serial dilution method. It counts as functional. Conditions: PA9704, 18 h. In short, it runs like this:
(§3)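 Polymyxin-resistant clinical isolates were grown overnight at 37 °C in NB or MHB with shaking, diluted 50-fold in MHB and grown 1.5–3 h to mid-log phase. The inoculum was 5×10^5 CFU/mL. Compounds were 2-fold broth serial dilutions, final 32 to 0.015 μg/mL; the polymyxin controls ran 128–0.06 μg/mL. The MIC was the lowest concentration with no visible growth after 18 h at 37 °C.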

The nature of series [7]: Cytotoxicity against primary human proximal tubule cells assessed as GGT release at 100 ug/mL by Western blot analysis.
Series [8] has as its system Klebsiella pneumoniae. The series is described as follows: Antibacterial activity against Klebsiella pneumoniae ATCC BAA-2146 expressing NDM-1 after 18 hrs by 2 fold serial dilution method. Type of series: functional. Conditions: ATCC BAA-2146, 18 h. In a few lines: as §2
Series [9] concerns Pseudomonas aeruginosa. Kind of series: Antibacterial activity against clinical isolate polymyxin resistant Pseudomonas aeruginosa FADDI-PA070 after 18 hrs by 2 fold serial dilution method. It counts as functional. Conditions: FADDI-PA070, 18 h. In short, it runs like this: as §3
Series [10] deals with Acinetobacter baumannii. Kind of series: Antibacterial activity against Acinetobacter baumannii ATCC 19606 after 18 hrs by 2 fold serial dilution method. Type of series: functional. Conditions: ATCC 19606, 18 h. In a few lines:
as §1

Series [11] in a line: Cytotoxicity against HK2 cells assessed as GGT release by Western blot analysis. Conditions: human, primary human renal proximal tubule epithelial cells; read-out: CC50. Type of series: cell-based, HK-2. For orientation: A western blot detects proteins with antibodies after separation by electrophoresis.
The test system of series [12] is Acinetobacter baumannii. Kind of series: Antibacterial activity against clinical isolate carbapenem and polymyxin resistant Acinetobacter baumannii Ptyela 100734512:2 after 18 hrs by 2 fold serial dilution method. It counts as functional. Conditions: Ptyela 100734512:2, 18 h. In a few lines: as §3
Series [13] concerns Klebsiella pneumoniae. The series is described as follows: Antibacterial activity against clinical isolate carbapenem and polymyxin resistant Klebsiella pneumoniae 138-16357-20362 after 18 hrs by 2 fold serial dilution method. It counts as functional. Conditions: 138-16357-20362, 18 h. In a few lines: as §3
Series [14] in a line: Cytotoxicity against human HepG2 cells after 24 hrs by resazurin assay. Type of series: cell-based. Conditions: HepG2 cells. On the technique in general: The colour change of resazurin is a common sign of viable cells or microbes.
Series [15] can be described thus: Cytotoxicity against HK2 cells assessed as LDH release by Western blot analysis. Conditions: human, hk-2. Background: Release of lactate dehydrogenase indicates damage to the cell membrane.
Series [16] concerns Klebsiella pneumoniae. The series is described as follows: Antibacterial activity against clinical isolate carbapenem and polymyxin resistant Klebsiella pneumoniae Koprana 100650661:1 after 18 hrs by 2 fold serial dilution method. It counts as functional. Conditions: Koprana 100650661:1, 18 h. In short, it runs like this:
as §3

Series [17] in a line: Cytotoxicity against HK2 cells assessed as LDH release by Western blot analysis. Type of series: cell-based, HK-2. Conditions: human, primary human renal proximal tubule epithelial cells; read-out: CC50.
Series [18] deals with Klebsiella pneumoniae. Kind of series: Antibacterial activity against Klebsiella pneumoniae after 16 to 20 hrs by 2 fold broth microdilution method. It counts as functional.
The subject of series [19] is Acinetobacter baumannii. Kind of series: Antibacterial activity against Acinetobacter baumannii after 16 to 20 hrs by 2 fold broth microdilution method. Type of series: functional.
For series [20], the system named is Escherichia coli. The series is described as follows: Antibacterial activity against Escherichia coli after 16 to 20 hrs by 2 fold broth microdilution method. It counts as functional.
The subject of series [21] is Pseudomonas aeruginosa. Kind of series: Antibacterial activity against Pseudomonas aeruginosa after 16 to 20 hrs by 2 fold broth microdilution method. It counts as functional.
Series [22] relates to Pseudomonas aeruginosa. The series is described as follows: Antibacterial activity against Pseudomonas aeruginosa IFO3080. It counts as functional.
Series [23] deals with Escherichia coli. The series is described as follows: Antibacterial activity against Escherichia coli IFO12734. It counts as functional.
The test system of series [24] is Escherichia coli. Kind of series: Antibacterial activity against Escherichia coli ATCC 26 after 18 hrs by 2 fold serial dilution method. Conditions: ATCC 26, 18 h. It counts as functional. In a few lines:
as §2

Take `CC(C)C[C@@H]1NC(=O)[C@@H](Cc2ccccc2)NC(=O)[C@H](CCN)NC(=O)[C@@H](NC(=O)[C@H](CCN)NC(=O)[C@@H](NC(=O)[C@H](CCN)NC(=O)c2ccc(-c3ccccc3)cc2)[C@@H](C)O)CCNC(=O)[C@H]([C@@H](C)O)NC(=O)[C@H](CCN)NC(=O)[C@H](CCN)NC1=O` ({Benzoyl(4-Ph)}-[Dab]T[Dab][Dab][Dab][dF]L[Dab][Dab]T; lactam 4-C): the MIC is 0.5 µg/mL (≈ 0.402 µM) in the series with Escherichia coli [1]; 1 µg/mL (≈ 0.804 µM) against Klebsiella pneumoniae [2]; above 32 µg/mL against Staphylococcus aureus; 0.5 µg/mL (≈ 0.402 µM) with Klebsiella pneumoniae [4]; 1 µg/mL (≈ 0.804 µM) against Pseudomonas aeruginosa [5]; above 32 µg/mL in the series on Pseudomonas aeruginosa [6]. In addition, the MIC was 0.5 µg/mL (≈ 0.402 µM) in the series with Klebsiella pneumoniae [8]; 8 µg/mL (≈ 6.43 µM) in the series with Pseudomonas aeruginosa [9]; 0.5 µg/mL (≈ 0.402 µM) against Acinetobacter baumannii [10]; 8 µg/mL (≈ 6.43 µM) against Acinetobacter baumannii [12]; above 32 µg/mL in the series with Klebsiella pneumoniae [13]; above 32 µg/mL in the series with Klebsiella pneumoniae [16]. The CC50 at 24 h was 297 µM in series [3] and 298 µM in series [14]. The Activity result in series [7] and in [15] was “Non-toxic” throughout. Moreover, the CC50 in [11] and in series [17] was above 128 µg/mL in each case.

Consider `CC(C)C[C@@H]1NC(=O)[C@@H](Cc2ccccc2)NC(=O)[C@H](CCN)NC(=O)[C@@H](NC(=O)[C@H](CCN)NC(=O)[C@@H](NC(=O)[C@H](CCN)NC(=O)Nc2ccccc2Cl)[C@@H](C)O)CCNC(=O)[C@H]([C@@H](C)O)NC(=O)[C@H](CCN)NC(=O)[C@H](CCN)NC1=O` ({NH(2-ClPh)-CO}-[Dab]T[Dab][Dab][Dab][dF]L[Dab][Dab]T; lactam 4-C), for which the MIC against Escherichia coli [1] was 1 µg/mL (≈ 0.822 µM); against Klebsiella pneumoniae [2], 2 µg/mL (≈ 1.64 µM); with Staphylococcus aureus, above 32 µg/mL; in the series with Klebsiella pneumoniae [4], 2 µg/mL (≈ 1.64 µM); in the series with Pseudomonas aeruginosa [5], 0.5 µg/mL (≈ 0.411 µM); against Pseudomonas aeruginosa [6], above 32 µg/mL. Moreover, the MIC with Klebsiella pneumoniae [8] is 4 µg/mL (≈ 3.29 µM); in the series on Pseudomonas aeruginosa [9], above 32 µg/mL; against Acinetobacter baumannii [10], 1 µg/mL (≈ 0.822 µM); with Acinetobacter baumannii [12], above 32 µg/mL; against Klebsiella pneumoniae [13], above 32 µg/mL; against Klebsiella pneumoniae [16] it was above 32 µg/mL. Moreover, the MIC90 turned out to be 4 µg/mL (≈ 3.29 µM) against Klebsiella pneumoniae [18], 4 µg/mL (≈ 3.29 µM) with Acinetobacter baumannii [19], 2 µg/mL (≈ 1.64 µM) against Escherichia coli [20] and 2 µg/mL (≈ 1.64 µM) against Pseudomonas aeruginosa [21]. Also, in series [14], the CC50 at 24 h is above 300 µM.

For `CCCCCCCC(=O)N[C@@H](CCN)C(=O)N[C@H](C(=O)N[C@@H](CCN)C(=O)N[C@H]1CCNC(=O)[C@H]([C@@H](C)O)NC(=O)[C@H](CCN)NC(=O)[C@H](CCN)NC(=O)[C@H](CC(C)C)NC(=O)[C@@H](Cc2ccccc2)NC(=O)[C@H](CCN)NC1=O)[C@@H](C)O` (Octanoyl-[Dab]T[Dab][Dab][Dab][dF]L[Dab][Dab]T; lactam 4-C), the MIC was 0.5 µg/mL (≈ 0.42 µM) against Escherichia coli [1]; 1 µg/mL (≈ 0.841 µM) in the series on Klebsiella pneumoniae [2]; above 128 µg/mL in the series on Staphylococcus aureus; 2 µg/mL (≈ 1.68 µM) in the series on Klebsiella pneumoniae [4]; 1 µg/mL (≈ 0.841 µM) against Pseudomonas aeruginosa [5]; above 128 µg/mL with Pseudomonas aeruginosa [6]. Besides, the MIC in the series with Pseudomonas aeruginosa [22] was 1 µM (≈ 1.19 µg/mL); against Klebsiella pneumoniae [8], 0.5 µg/mL (≈ 0.42 µM); in the series on Pseudomonas aeruginosa [9], above 32 µg/mL; against Acinetobacter baumannii [10] it was 0.5 µg/mL (≈ 0.42 µM); in the series with Escherichia coli [23], 0.5 µM (≈ 0.595 µg/mL); in the series with Acinetobacter baumannii [12], above 64 µg/mL. Moreover, the MIC against Klebsiella pneumoniae [13] and in the series with Klebsiella pneumoniae [16] was above 128 µg/mL each time. The CC50 at 24 h in series [14] was above 300 µM.

As for `CC(C)C[C@@H]1NC(=O)[C@@H](Cc2ccccc2)NC(=O)[C@H](CCN)NC(=O)[C@@H](NC(=O)[C@H](CCN)NC(=O)[C@@H](NC(=O)[C@H](CCN)NC(=O)Nc2ccc(-c3ccccc3)cc2)[C@@H](C)O)CCNC(=O)[C@H]([C@@H](C)O)NC(=O)[C@H](CCN)NC(=O)[C@H](CCN)NC1=O` ({X1-CO}-[Dab]T[Dab][Dab][Dab][dF]L[Dab][Dab]T; lactam 4-C), the MIC with Escherichia coli [1] stood at 2 µg/mL (≈ 1.59 µM); in the series with Klebsiella pneumoniae [2] it was 2 µg/mL (≈ 1.59 µM); with Staphylococcus aureus, 32 µg/mL (≈ 25.4 µM); against Klebsiella pneumoniae [4], 2 µg/mL (≈ 1.59 µM); against Pseudomonas aeruginosa [5] it was 1 µg/mL (≈ 0.795 µM); against Pseudomonas aeruginosa [6] it was 8 µg/mL (≈ 6.36 µM). Further, the MIC was 1 µg/mL (≈ 0.795 µM) against Klebsiella pneumoniae [8]; 16 µg/mL (≈ 12.7 µM) in the series with Pseudomonas aeruginosa [9]; 1 µg/mL (≈ 0.795 µM) against Acinetobacter baumannii [10]; 16 µg/mL (≈ 12.7 µM) against Acinetobacter baumannii [12]; above 32 µg/mL against Klebsiella pneumoniae [13]; 2.5 µg/mL (≈ 1.99 µM) in the series on Escherichia coli [24]. Further, the MIC in the series with Klebsiella pneumoniae [16] worked out at 16 µg/mL (≈ 12.7 µM). Also, the CC50 at 24 h in series [3] was above 300 µM; in series [14], 316 µM. Moreover, the CC50 in series [11] and in series [17] was above 128 µg/mL throughout.

A word on the CC50: it is the concentration giving 50% cytotoxicity. Broadly, the MIC90 is the lowest concentration that inhibits either 90% of growth or 90% of the strains tested, depending on the study. Low readings indicate greater potency, high ones weaker potency.

The values above are taken from ChEMBL document CHEMBL3774373, “Activity and Predicted Nephrotoxicity of Synthetic Antibiotics Based on Polymyxin B” (J Med Chem, 2016).
